From ChEMBL document CHEMBL1134575, “Synthesis, molecular modeling, and structure-activity relationship of benzophenone-based CAAX-peptidomimetic farnesyltransferase inhibitors” (J Med Chem, 2001)

Assays:
[1] = molecular target: T1, Farnesyltransferase (Saccharomyces cerevisiae S288c, UniProt P22007+P29703); test: Inhibitory activity against farnesyltransferase.; type: protein-complex assay
T1 sequence (P29703 whole entry): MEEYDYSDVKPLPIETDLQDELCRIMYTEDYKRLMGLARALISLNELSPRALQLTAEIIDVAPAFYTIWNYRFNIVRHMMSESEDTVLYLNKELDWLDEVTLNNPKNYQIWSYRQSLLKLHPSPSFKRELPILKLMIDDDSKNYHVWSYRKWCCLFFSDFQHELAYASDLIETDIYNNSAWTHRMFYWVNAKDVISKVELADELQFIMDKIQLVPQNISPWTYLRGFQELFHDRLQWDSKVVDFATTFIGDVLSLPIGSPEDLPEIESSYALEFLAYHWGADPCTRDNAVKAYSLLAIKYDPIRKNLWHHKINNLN
T1 sequence (P22007 whole entry): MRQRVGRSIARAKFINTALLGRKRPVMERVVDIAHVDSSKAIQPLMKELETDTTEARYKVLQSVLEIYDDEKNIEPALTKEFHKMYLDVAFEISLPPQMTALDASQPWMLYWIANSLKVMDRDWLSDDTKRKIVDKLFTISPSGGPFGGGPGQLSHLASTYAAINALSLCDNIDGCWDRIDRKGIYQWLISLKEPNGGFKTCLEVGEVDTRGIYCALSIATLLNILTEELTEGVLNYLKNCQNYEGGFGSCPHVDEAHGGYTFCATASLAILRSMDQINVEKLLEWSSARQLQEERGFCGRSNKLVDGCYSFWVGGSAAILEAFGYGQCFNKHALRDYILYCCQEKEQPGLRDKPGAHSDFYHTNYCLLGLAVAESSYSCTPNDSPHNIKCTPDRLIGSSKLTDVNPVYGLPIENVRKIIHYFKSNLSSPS
In short: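 Yeast FTase, GST fused at the N-terminus of the β-subunit, expressed in E. coli DH5α and purified on glutathione-agarose. Buffer: 50 mM Tris/HCl pH 7.4, 5 mM MgCl2, 10 μM ZnCl2, 5 mM DTT. Substrates: 7 μM dansyl-GCVLS, 20 μM FPP. Inhibitor in 1% DMSO. IC50 from initial velocities at four or five concentrations, three independent runs, mean ± SD.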

[2] = system: K562; test: Antiproliferative activity against K562 cell line; type: functional; settings: Homo sapiens
In short: (§1)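 Suspended human leukaemic lines (K-562, HL-60, THP-1) grown in RPMI 1640 with penicillin/streptomycin and 10% FBS. About 10 000 cells per well in bicarbonate medium without HEPES. Test substances added in serial twofold dilutions (1:2 to 1:1024). Incubation 72 h, 37 °C, 5% CO2, humidified. Cells counted electronically, each count the mean of three. GI50 read where the concentration–response curve crosses 50% of control counts.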

[3] = system: THP-1; test: Antiproliferative activity against THP-1 cell line; type: functional; settings: Homo sapiens; in short: as §1
[4] = system: HL-60; test: Antiproliferative activity against HL60 cell line; type: functional; settings: Homo sapiens; in short: as §1

SMILES | IC50 [1] [nM] | other results
N[C@@H](CS)C(=O)Nc1ccc(NC(=O)c2cccc3ccccc23)c(C(=O)c2ccccc2)c1 | 4600 | –
CC(C(=O)Nc1ccc(NC(=O)[C@@H](N)CS)cc1C(=O)c1ccccc1)c1ccccc1 (stereo not given in full) | 650 | –
N[C@@H](CS)C(=O)Nc1ccc(NC(=O)Cc2cc(Cl)cc(Cl)c2)c(C(=O)c2ccccc2)c1 | 535 | –
N[C@@H](CS)C(=O)Nc1ccc(NC(=O)Cc2ccc(C(F)(F)F)cc2)c(C(=O)c2ccccc2)c1 | 725 | –
N[C@@H](CS)C(=O)Nc1ccc(NC(=O)Cc2ccc([N+](=O)[O-])cc2)c(C(=O)c2ccccc2)c1 | 115 | –
N[C@@H](CS)C(=O)Nc1ccc(NC(=O)Cc2cccc(Cl)c2Cl)c(C(=O)c2ccccc2)c1 | 420 | –
N[C@@H](CS)C(=O)Nc1ccc(NC(=O)c2ccccc2)c(C(=O)c2ccccc2)c1 | 4780 | –
N[C@@H](CS)C(=O)Nc1ccc(NC(=O)Cc2ccc(Cl)cc2Cl)c(C(=O)c2ccccc2)c1 | 120 | –
Cc1ccc(CS(=O)(=O)Nc2ccc(NC(=O)[C@@H](N)CS)cc2C(=O)c2ccccc2)cc1 | 100 | –
N[C@@H](CS)C(=O)Nc1ccc(NC(=O)Cc2cccc3ccccc23)c(C(=O)c2ccccc2)c1 | 380 | –
N[C@@H](CS)C(=O)Nc1ccc(NC(=O)Cc2cc(Cl)ccc2Cl)c(C(=O)c2ccccc2)c1 | 2400 | –
N[C@@H](CS)C(=O)Nc1ccc(NC(=O)C(c2ccccc2)c2ccccc2)c(C(=O)c2ccccc2)c1 | 36 | –
N[C@@H](CS)C(=O)Nc1ccc(NS(=O)(=O)Cc2ccccc2)c(C(=O)c2ccccc2)c1 | 85 | –
N[C@@H](CS)C(=O)Nc1ccc(NC(=O)Cc2ccc(Cl)c(Cl)c2)c(C(=O)c2ccccc2)c1 | 480 | –
N[C@@H](CS)C(=O)Nc1ccc(NC(=O)Cc2ccc3ccccc3c2)c(C(=O)c2ccccc2)c1 | 460 | –

Second part, led by results:

IC50 [1] [nM] | SMILES | other results
8600 | CC(CC(=O)Nc1ccc(NC(=O)[C@@H](N)CS)cc1C(=O)c1ccccc1)CC(C)(C)C (stereo not given in full) | –
105 | N[C@@H](CS)C(=O)Nc1ccc(NC(=O)Cc2ccc(Cl)cc2)c(C(=O)c2ccccc2)c1 | –
400 | Cc1ccccc1CC(=O)Nc1ccc(NC(=O)[C@@H](N)CS)cc1C(=O)c1ccccc1 | –
540 | Cc1cccc(CC(=O)Nc2ccc(NC(=O)[C@@H](N)CS)cc2C(=O)c2ccccc2)c1 | –
7600 | CC(=O)Nc1ccc(NC(=O)[C@@H](N)CS)cc1C(=O)c1ccccc1 | –
650 | N[C@@H](CS)C(=O)Nc1ccc(NC(=O)Cc2ccccc2)c(C(=O)c2ccccc2)c1 | –
545 | COc1ccc(CC(=O)Nc2ccc(NC(=O)[C@@H](N)CS)cc2C(=O)c2ccccc2)cc1 | –
550 | N[C@@H](CS)C(=O)Nc1ccc(NC(=O)CCCC(=O)O)c(C(=O)c2ccccc2)c1 | –
77 | Cc1ccc(CC(=O)Nc2ccc(NC(=O)[C@@H](N)CS)cc2C(=O)c2ccccc2)cc1 | GI50 [2]: 8100 nM
1290 | N[C@@H](CS)C(=O)Nc1ccc(NC(=O)CCc2ccccc2)c(C(=O)c2ccccc2)c1 | –
340 | N[C@@H](CS)C(=O)Nc1ccc(NC(=O)Cc2c(Cl)cccc2Cl)c(C(=O)c2ccccc2)c1 | –
1420 | N[C@@H](CS)C(=O)Nc1ccc(NC(=O)C(=O)c2ccccc2)c(C(=O)c2ccccc2)c1 | –
700 | N[C@@H](CS)C(=O)Nc1ccc(NC(=O)CCC(=O)O)c(C(=O)c2ccccc2)c1 | –
76 | N[C@@H](CS)C(=O)Nc1ccc(NC(=O)Cc2ccc(Br)cc2)c(C(=O)c2ccccc2)c1 | GI50 [3]: 14900 nM; GI50 [2]: 7900 nM; GI50 [4]: 4200 nM
2400 | COC(=O)CCCC(=O)Nc1ccc(NC(=O)[C@@H](N)CS)cc1C(=O)c1ccccc1 | –
1800 | COC(=O)CCC(=O)Nc1ccc(NC(=O)[C@@H](N)CS)cc1C(=O)c1ccccc1 | –
